IDH1 R132H inh = inhibitors of human IDH1 R132H; inhibition, % at 10 µM; AID 624101; IDH1 R132H reductase, diaphorase/resazurin fluorescence, 60 min; actives 0.18% (n = 70,000); O75874; in the data active means inhibition above about 34%; inconclusive means no clear call, values can overlap the other calls; inactive means below about 11%;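 further: 0% = DMSO and 100% = no enzyme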
Target sequence (O75874 whole entry R132H): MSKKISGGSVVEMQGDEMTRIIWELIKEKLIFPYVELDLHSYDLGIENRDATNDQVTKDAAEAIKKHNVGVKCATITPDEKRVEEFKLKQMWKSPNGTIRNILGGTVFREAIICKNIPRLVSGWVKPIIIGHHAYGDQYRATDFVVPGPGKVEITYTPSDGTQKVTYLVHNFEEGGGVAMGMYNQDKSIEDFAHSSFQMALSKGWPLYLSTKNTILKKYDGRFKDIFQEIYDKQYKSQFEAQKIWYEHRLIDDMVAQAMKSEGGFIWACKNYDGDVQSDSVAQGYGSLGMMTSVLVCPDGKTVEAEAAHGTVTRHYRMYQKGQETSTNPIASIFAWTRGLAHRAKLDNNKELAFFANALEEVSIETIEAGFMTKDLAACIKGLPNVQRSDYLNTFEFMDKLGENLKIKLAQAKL
T cruzi growth-1 = T. cruzi proliferation inhibition | inhibition, % at 8.34 µM | AID 624255 | T. cruzi beta-gal in NIH3T3, GalScreen luminescence, 90 h | actives 5.9% (n = 77,000);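 active means mean inhibition above about 93%, with at least 55% of replicates each passing it, limit read from the data, passing the limit was not always enough; inconclusive means only one of those two conditions holds; inactive means neither condition holds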
GASC1 inh = KDM4C (human) demethylase inhibition. actives 0.15% (n = 96,000). GST-KDM4C 2-372, H3K9me3 peptide, LANCE TR-FRET. AID 720574. Q9H3R0. inhibition, % at 12.5 µM;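 active means mean replicate inhibition above about 25%, with at least 55% of replicates also reaching it, limit read from the data, passing the limit was not always enough; inconclusive means only one of those two conditions met; inactive means neither condition met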
Target sequence (Q9H3R0 2-372 limits assumed): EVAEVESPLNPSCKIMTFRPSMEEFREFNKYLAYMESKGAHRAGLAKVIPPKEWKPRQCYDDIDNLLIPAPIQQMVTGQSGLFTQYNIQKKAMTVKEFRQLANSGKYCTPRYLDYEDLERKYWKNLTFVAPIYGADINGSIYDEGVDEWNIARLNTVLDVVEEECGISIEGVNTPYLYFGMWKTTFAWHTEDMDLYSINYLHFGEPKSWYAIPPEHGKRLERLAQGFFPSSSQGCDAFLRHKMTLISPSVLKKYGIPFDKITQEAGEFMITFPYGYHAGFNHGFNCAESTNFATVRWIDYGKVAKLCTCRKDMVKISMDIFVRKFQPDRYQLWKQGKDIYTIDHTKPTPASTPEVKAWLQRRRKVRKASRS
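reagent = H3K9me3 peptide substrate, Fe(II), 2-oxoglutarate | system = GST-tagged GASC-1 (JMJD2C) catalytic fragment, aa 2-372 | amount = enzyme final amount 10 nM | read-out = Fall in 671/618 emission ratio as inhibition | medium = HEPES buffer, pH 7.5, plus ascorbate | schedule = 30 min reaction, 60 min detection, RT | measured by = LANCE TR-FRET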
Pf Dd2 inh = P. falciparum Dd2 growth inhibition; SYBR Green, 72 h; stronger effect = lower value; activity change, % at 10 µM; actives 2.3% (n = 94,000); AID 1159554; in the data active means activity change below about -80%; inconclusive means no clear call, values can overlap the other calls
T cruzi growth-2 = inhibitors of T. cruzi proliferation. shares compounds with T cruzi growth-1. AID 651739. inhibition, % at 8.35 µM. T. cruzi beta-gal in NIH3T3, GalScreen luminescence, 90 h. actives 72% (n = 5,600);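 active means mean replicate inhibition above about 95% and at least 55% of replicates individually reaching it, limit read from the data; inconclusive means only one of the two criteria is met; inactive means neither criterion is met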
T cruzi growth-3 = inhibitors of T. cruzi proliferation; shares compounds with T cruzi growth-1; T. cruzi beta-gal in NIH3T3, GalScreen luminescence, 90 h; inhibition, % at 2.09 µM; actives 21% (n = 5,600); AID 651740;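 active means mean inhibition above about 95%, with at least 55% of replicates also reaching it, limit read from the data; inconclusive means meets just one of the two conditions; inactive means meets neither condition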;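 further: plate controls were neutral control median for no effect and positive control median for full effect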
3T3 cytotox = NIH/3T3 (mouse) viability loss; NIH/3T3 viability, CellTiter-Glo ATP luminescence, 90 h; shares compounds with T cruzi growth-1; AID 651742; cytotoxicity (signal decrease), % at 8.35 µM; actives 14% (n = 5,600);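 active means mean signal decrease across replicates above about 35% based on untreated-well scatter, with enough replicates individually passing, limit read from the data; inconclusive means no rule stated though some were filed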;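 further: 0% = median of neutral control wells and 100% = median of positive control wells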
NIH3T3 tox 2 = kills mouse NIH/3T3 fibroblasts; shares compounds with T cruzi growth-1; NIH/3T3 viability, CellTiter-Glo ATP luminescence, 90 h; inhibition, % at 24.9 µM; AID 651744; actives 56% (n = 5,600);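 active means mean loss of cell viability signal at or above a set limit, and enough replicates individually reaching it; inconclusive means meets only the mean limit or only the replicate share; inactive means meets neither condition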;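 further: 0% = median of neutral control wells and 100% = median of positive control wells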
The depositor's hits bear a star; ? = inconclusive; nt = no result shown. In the library only some 5.9% were active in any assay of this set; here they are far more common.

SMILES | IDH1 R132H inh | T cruzi growth-1 | GASC1 inh | Pf Dd2 inh | T cruzi growth-2 | T cruzi growth-3 | 3T3 cytotox | NIH3T3 tox 2
CN(C)C(=O)c1cccc(-c2ccc([C@@H]3[C@@H](CO)N4CCCCN(C(=O)C5CCC5)C[C@H]34)cc2)c1 | nt | 84.2 | 1.6 | 26.4 | nt | nt | nt | nt
COc1ccc(C#Cc2ccc3c(c2)[C@H]2[C@H](CCN2C(=O)CC2CC2)[C@H](CO)N3)cc1 | nt | ? | -0.2 | -22.1 | 98.2* | 51.6 | 6.4 | 21.1
COc1ccc(C#Cc2ccc([C@@H]3[C@@H](CO)N4CCCCN(C(=O)Nc5ccc(F)cc5)C[C@H]34)cc2)cc1 | nt | 116.4* | -1.4 | -68.0 | 97.2* | 119.9* | 122.6* | 104.8*
C[C@@H]1CCCCO[C@@H](CN(C)C(=O)Cc2ccccc2)[C@H](C)CN([C@H](C)CO)C(=O)c2cc(NC(=O)NC3CCCCC3)ccc2O1 | 0.4 | 99.6* | 1.0 | -17.0 | 107.6* | 25.9 | 9.8 | 25.8*
C[C@@H]1CN([C@@H](C)CO)S(=O)(=O)c2ccc(/C=C/c3ccccc3)cc2O[C@H]1CN(C)C(=O)c1ccncc1 | -2.7 | 101.2* | -4.7 | -32.9 | 103.1* | 65.5 | 38.4* | 69.7*
NC(N)=NS(=O)(=O)c1ccc(NC(=O)OC2CCCC2)cc1 | -0.6 | nt | nt | nt | nt | nt | nt | nt
O=C(Cc1ccccc1[N+](=O)[O-])Nc1cc(Cl)ccc1Oc1ccccc1 | 0.4 | nt | nt | nt | nt | nt | nt | nt
COc1ccccc1OCC(=O)Nc1cc(Cl)ccc1O | -0.4 | nt | nt | nt | nt | nt | nt | nt
COC(=O)c1ccccc1NC(=O)CN(C)S(=O)(=O)c1ccc(F)cc1 | -0.6 | nt | nt | nt | nt | nt | nt | nt
COc1ccccc1C#Cc1ccc([C@H]2[C@@H](C#N)N(C(=O)C3CC3)[C@@H]2CO)cc1 | nt | 97.4* | 0.2 | -42.2 | 101.0* | 106.8* | 30.4 | 50.1*
CCOc1ccc(NC(=O)Cn2cnc3scc(-c4ccc5ccccc5c4)c3c2=O)cc1 | 0.0 | nt | nt | nt | nt | nt | nt | nt
C[C@H](CO)N1C[C@H](C)[C@@H](CN(C)CC2CCCCC2)OCCCC[C@H](C)Oc2ccc(NC(=O)Nc3ccccc3)cc2C1=O | 1.1 | 93.4 | -0.1 | -59.8 | nt | nt | nt | nt
CCCNC(=O)C[C@H]1C[C@@H]2c3cc(NC(=O)CN(C)C)ccc3O[C@@H]2[C@H](CO)O1 | 0.0 | 2.9 | 2.9 | 1.2 | nt | nt | nt | nt
C[C@]12CCC3C(CC[C@@H]4C[C@H](O)CC[C@]34C)C1CC[C@]2(O)C(=O)CO (stereo partly drawn) | 0.3 | nt | nt | nt | nt | nt | nt | nt
CC(C)NS(=O)(=O)c1ccc(OCC(=O)O)c(Cl)c1 | 0.5 | nt | nt | nt | nt | nt | nt | nt
CCC(=O)N1CC2(C1)CN(S(=O)(=O)c1ccccc1)[C@H](CO)c1[nH]c3cc(OC)ccc3c12 | nt | nt | 3.0 | -16.9 | nt | nt | nt | nt
COC(=O)c1ccccc1NC(=O)CN(C)S(=O)(=O)c1c(C)cc(C)cc1C | 0.2 | nt | nt | nt | nt | nt | nt | nt
O=c1cc(-c2ccc(O)cc2)oc2cc(OC3OC(CO)C(O)C(O)C3OC3OCC(O)(CO)C3O)cc(O)c12 (stereo not drawn) | -0.6 | nt | nt | nt | nt | nt | nt | nt
C[C@H](CO)N1C[C@H](C)[C@H](CN(C)S(C)(=O)=O)Oc2cc(-c3ccccc3)ccc2S1(=O)=O | 0.8 | 24.0 | -2.6 | -7.6 | nt | nt | nt | nt
C[C@@H]1CN([C@H](C)CO)S(=O)(=O)c2ccc(-c3ccncc3)cc2O[C@@H]1CN(C)C(=O)Nc1ccc(F)cc1 | nt | 107.7* | 0.1 | 8.1 | 97.0* | 77.2 | 11.4 | 39.3*
Cc1noc(C)c1S(=O)(=O)N(C)C[C@H]1OCCCC[C@@H](C)Oc2ccc(NC(=O)Nc3ccc4c(c3)OCO4)cc2C(=O)N([C@@H](C)CO)C[C@H]1C | 1.6 | 107.6* | -0.6 | -78.1 | 105.5* | 24.5 | 28.0 | 21.0
C[C@@H]1CN([C@H](C)CO)S(=O)(=O)c2ccc(C#Cc3ccccc3)cc2O[C@H]1CN(C)S(=O)(=O)c1cn(C)cn1 | -4.2 | 99.5* | -1.5 | -86.1* | 107.0* | 37.4 | 66.7* | 50.9*
COc1cccc(NC(=O)N(C)C[C@H]2Oc3ncc(C#Cc4ccccc4)cc3C(=O)N([C@H](C)CO)C[C@@H]2C)c1 | 0.2 | 110.4* | nt | -45.4 | 108.4* | 88.0 | ? | 27.6*
C[C@@H]1CCCCO[C@H](CN(C)S(=O)(=O)c2ccccc2)[C@H](C)CN([C@@H](C)CO)C(=O)c2cc(NC(=O)Nc3ccc(C(F)(F)F)cc3)ccc2O1 | 2.8 | 106.8* | 0.9 | ? | 95.5* | 111.0* | -1.3 | 14.3
CN(C)CC(=O)N1CCCCN2[C@H](C1)[C@@H](c1ccc(/C=C/c3ccccc3)cc1)[C@@H]2CO | nt | -45.7 | 0.7 | -2.3 | nt | nt | nt | nt
SMILES | IDH1 R132H inh | T cruzi growth-1 | GASC1 inh | Pf Dd2 inh | T cruzi growth-2 | T cruzi growth-3 | 3T3 cytotox | NIH3T3 tox 2
COc1ccccc1C#Cc1ccc([C@@H]2[C@@H](C#N)N(C(=O)C3CC3)[C@H]2CO)cc1 | nt | 99.2* | -1.6 | -33.1 | 107.6* | 85.8 | -8.8 | 34.5*
O=S(=O)(Cc1ccccc1)N1CCCCN2[C@H](C1)[C@@H](c1ccc(C#Cc3ccccc3)cc1)[C@@H]2CO | nt | 100.5* | -0.6 | -42.4 | 104.9* | 112.1* | 27.4 | 68.3*
Cc1ccc(NC(=O)C(Cc2ccccc2)N2C(=O)C3C4CCC(C4)C3C2=O)cc1[N+](=O)[O-] (stereo not drawn) | 6.1 | nt | nt | nt | nt | nt | nt | nt
COc1ccccc1CNC(=O)C[C@@H]1C[C@@H]2c3cc(NC(=O)NC4CCCC4)ccc3O[C@@H]2[C@@H](CO)O1 | -3.4 | 111.3* | -0.5 | -7.5 | 84.9 | 1.4 | -20.9 | -1.0
COc1ccc2c3c(n(C)c2c1)[C@@H](CO)N(S(=O)(=O)c1ccc(C)cc1)CC31CCN(C)CC1 | nt | nt | -0.4 | -58.5 | nt | nt | nt | nt
Cc1ccccc1-c1ccc([C@H]2[C@H]3CN(C(=O)Nc4ccccc4)CCCCN3[C@H]2CO)cc1 | nt | 118.0* | -0.2 | 0.8 | 112.3* | 30.3 | 14.9 | 34.0*
COc1ccc(NC(=O)N(C)C[C@@H]2Oc3ncc(-c4cccc(C(F)(F)F)c4)cc3C(=O)N([C@H](C)CO)C[C@@H]2C)cc1 | -0.6 | 102.6* | -0.2 | -39.9 | 98.5* | 60.4 | 19.5 | 46.5*
O=C(C[C@H]1CC[C@@H]2[C@H](COC[C@H](O)CN2C(=O)Nc2ccc(Cl)cc2)O1)NCCc1ccncc1 | nt | 109.3* | 0.4 | 10.0 | 91.3 | 83.4 | 10.4 | 25.4
Cc1ccc2ccc(C(Nc3ccccn3)c3ccc(Cl)c(Cl)c3)c(O)c2n1 (stereo not drawn) | 0.0 | nt | nt | nt | nt | nt | nt | nt
O=C(Nc1sc2c(c1C(=O)NCc1ccco1)CCCC2)c1ccc(Br)cc1 | 0.1 | nt | nt | nt | nt | nt | nt | nt
C[C@@H]1CN([C@H](C)CO)C(=O)c2c(c3ccccc3n2C)-c2ccccc2CO[C@H]1CN(C)C | -3.4 | 106.5* | 1.4 | 27.8 | 86.5 | -26.0 | -6.5 | 13.5
COc1cccc(NC(=O)N(C)C[C@@H]2Oc3cc(C#Cc4ccccc4)ccc3S(=O)(=O)N([C@H](C)CO)C[C@H]2C)c1 | -1.1 | ? | nt | ? | 98.9* | 92.1 | 52.5* | 39.1*
